Reference: ChEMBL document CHEMBL3994637, “Broad spectrum anti-infective properties of benzisothiazolones and the parallels in their anti-bacterial and anti-fungal effects” (Bioorg Med Chem Lett, 2017)
Converted amounts (≈) assume the structure as drawn.

Tests used:
Assay type in all cases: functional
Aspergillus fumigatus = assay: Anti-fungal activity against Aspergillus fumigatus after 48 hrs by broth microdilution method
Pseudomonas aeruginosa = assay: Antibacterial activity against Pseudomonas aeruginosa ATCC BAA-427 by broth microdilution method
Method in brief: (§1)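 Bacteria were tested by the NCCLS method in Mueller Hinton broth, with gentamicin and norfloxacin as reference drugs.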

Cryptococcus neoformans = assay: Anti-fungal activity against Cryptococcus neoformans after 48 hrs by broth microdilution method
Candida albicans = assay: Anti-fungal activity against Candida albicans after 48 hrs by broth microdilution method
[1] = test system: Trichophyton mentagrophytes; assay: Anti-fungal activity against Trichophyton mentagrophytes after 48 hrs by broth microdilution method
Staphylococcus aureus [2] = assay: Antibacterial activity against methicillin-resistant Staphylococcus aureus ATCC 700699 by broth microdilution method; conditions: Mu50
Sporothrix schenckii = assay: Anti-fungal activity against Sporothrix schenckii after 48 hrs by broth microdilution method
Klebsiella pneumoniae = assay: Antibacterial activity against Klebsiella pneumoniae ATCC 27736 by broth microdilution method; method in brief: as §1
Staphylococcus aureus [3] = assay: Antibacterial activity against Staphylococcus aureus ATCC 29213 by broth microdilution method
Candida parapsilosis = assay: Anti-fungal activity against Candida parapsilosis ATCC 22019 after 48 hrs by broth microdilution method; conditions: Lodderomyces parapsilosis, ATCC 22019, 48 h
Escherichia coli = assay: Antibacterial activity against Escherichia coli ATCC 9637 by broth microdilution method; conditions: W; method in brief: as §1
Plasmodium falciparum = assay: Antimalarial activity against chloroquine-sensitive Plasmodium falciparum 3D7 after 72 hrs by SYBR Green-1 staining based fluorescence assay; conditions: 3D7, 72 h
Staphylococcus aureus [4] = assay: Antibacterial activity against Staphylococcus aureus ATCC 25923 by broth microdilution method

| SMILES | MIC (Aspergillus fumigatus) [mg/L] | IC50 (Pseudomonas aeruginosa) [mg/L] | MIC (Pseudomonas aeruginosa) [mg/L] | MIC (Cryptococcus neoformans) [mg/L] | MIC (Candida albicans) [mg/L] | MIC [1] [mg/L] | IC50 (Staphylococcus aureus [2]) [mg/L] | MIC (Staphylococcus aureus [2]) [mg/L] | MIC (Sporothrix schenckii) [mg/L] | IC50 (Klebsiella pneumoniae) [mg/L] | MIC (Klebsiella pneumoniae) [mg/L] | IC50 (Staphylococcus aureus [3]) [mg/L] | MIC (Staphylococcus aureus [3]) [mg/L] | IC50 (Candida parapsilosis) [mg/L] | MIC (Candida parapsilosis) [mg/L] | IC50 (Escherichia coli) [mg/L] | MIC (Escherichia coli) [mg/L] | IC50 (Plasmodium falciparum) [µM] | IC50 (Staphylococcus aureus [4]) [mg/L] | MIC (Staphylococcus aureus [4]) [mg/L] | other results |
| --- | --- | --- | --- | --- | --- | --- | --- | --- | --- | --- | --- | --- | --- | --- | --- | --- | --- | --- | --- | --- | --- |
| Nc1ccccc1-n1sc2ccccc2c1=O | 12.5 (≈ 51.6 µM) | > 50 | > 50 | 2.3 (≈ 9.49 µM) | 4.3 (≈ 17.7 µM) | 3.3 (≈ 13.6 µM) | > 50 | > 50 | 11.7 (≈ 48.3 µM) | > 50 | > 50 | > 50 | > 50 | > 50 | > 50 | > 50 | > 50 | > 2 | > 50 | > 50 | IC50 (Cryptococcus neoformans): 1.9 mg/L (≈ 7.84 µM); IC50 (Candida albicans): 2.6 mg/L (≈ 10.7 µM); IC50 (Sporothrix schenckii): 5.7 mg/L (≈ 23.5 µM) |
| O=c1c2ccccc2sn1C1CCCCC1n1sc2ccccc2c1=O (centres undefined) | > 50 | > 50 | > 50 | > 50 | > 50 | > 50 | 1.4 (≈ 3.66 µM) | 2.3 (≈ 6.01 µM) | > 50 | > 50 | > 50 | 2.5 (≈ 6.54 µM) | 3.7 (≈ 9.67 µM) | > 50 | > 50 | > 50 | > 50 | > 2 | 3.2 (≈ 8.37 µM) | 3.4 (≈ 8.89 µM) | IC50 (Aspergillus fumigatus): > 50 mg/L; IC50 (Cryptococcus neoformans): > 50 mg/L; IC50 (Candida albicans): > 50 mg/L; IC50 [1]: > 50 mg/L; IC50 (Sporothrix schenckii): > 50 mg/L |
| C[C@@H](c1ccccc1)n1sc2ccccc2c1=O | 6.5 (≈ 25.5 µM) | > 50 | > 50 | 2.9 (≈ 11.4 µM) | 1 (≈ 3.92 µM) | 0.4 (≈ 1.57 µM) | 1 (≈ 3.92 µM) | 1.9 (≈ 7.44 µM) | 1.6 (≈ 6.27 µM) | > 50 | > 50 | 4.6 (≈ 18 µM) | 8.5 (≈ 33.3 µM) | 0.7 (≈ 2.74 µM) | 2.1 (≈ 8.22 µM) | > 50 | > 50 | > 2 | 6.8 (≈ 26.6 µM) | 10.2 (≈ 39.9 µM) | IC50 (Aspergillus fumigatus): 0.4 mg/L (≈ 1.57 µM); IC50 (Cryptococcus neoformans): 1 mg/L (≈ 3.92 µM); IC50 (Candida albicans): 0.5 mg/L (≈ 1.96 µM); IC50 [1]: 0.7 mg/L (≈ 2.74 µM); IC50 (Sporothrix schenckii): 0.4 mg/L (≈ 1.57 µM) |
| CC(C)Cn1sc2ccccc2c1=O | 2.6 (≈ 12.5 µM) | > 50 | > 50 | 0.4 (≈ 1.93 µM) | 0.6 (≈ 2.89 µM) | > 50 | 4.7 (≈ 22.7 µM) | 5.2 (≈ 25.1 µM) | 1.4 (≈ 6.75 µM) | > 50 | > 50 | 6.3 (≈ 30.4 µM) | 9.8 (≈ 47.3 µM) | 1 (≈ 4.82 µM) | 1.1 (≈ 5.31 µM) | > 50 | > 50 | > 2 | 10.6 (≈ 51.1 µM) | 15.4 (≈ 74.3 µM) | IC50 (Aspergillus fumigatus): 1.3 mg/L (≈ 6.27 µM); IC50 [1]: > 50 mg/L |
| COC(=O)[C@H](CC(C)C)n1sc2ccccc2c1=O | > 50 | > 50 | > 50 | 10.5 (≈ 37.6 µM) | 1.9 (≈ 6.8 µM) | 11.4 (≈ 40.8 µM) | 2.1 (≈ 7.52 µM) | 3.5 (≈ 12.5 µM) | 20.4 (≈ 73 µM) | > 50 | > 50 | 2.7 (≈ 9.66 µM) | 6.9 (≈ 24.7 µM) | 2.4 (≈ 8.59 µM) | 4.9 (≈ 17.5 µM) | > 50 | > 50 | > 2 | 2.1 (≈ 7.52 µM) | 3.5 (≈ 12.5 µM) | IC50 (Cryptococcus neoformans): 8.6 mg/L (≈ 30.8 µM); IC50 (Candida albicans): 1.5 mg/L (≈ 5.37 µM); IC50 [1]: 6.2 mg/L (≈ 22.2 µM); IC50 (Sporothrix schenckii): 2.9 mg/L (≈ 10.4 µM) |
| COC(=O)[C@H](C(C)C)n1sc2ccccc2c1=O | 12.5 (≈ 47.1 µM) | > 50 | > 50 | 4.5 (≈ 17 µM) | 2.3 (≈ 8.67 µM) | 2.4 (≈ 9.05 µM) | 0.82 (≈ 3.09 µM) | 0.97 (≈ 3.66 µM) | 11.9 (≈ 44.8 µM) | > 50 | > 50 | 2.6 (≈ 9.8 µM) | 4.6 (≈ 17.3 µM) | 1.6 (≈ 6.03 µM) | 3.1 (≈ 11.7 µM) | > 50 | > 50 | > 2 | 2.4 (≈ 9.05 µM) | 2.9 (≈ 10.9 µM) | IC50 (Cryptococcus neoformans): 2.5 mg/L (≈ 9.42 µM); IC50 (Candida albicans): 1.2 mg/L (≈ 4.52 µM); IC50 [1]: 1.7 mg/L (≈ 6.41 µM); IC50 (Sporothrix schenckii): 2.5 mg/L (≈ 9.42 µM) |
| COC(=O)[C@@H](NC(=O)[C@H](C(C)C)n1sc2ccccc2c1=O)C(C)C | > 50 | > 50 | > 50 | > 50 | > 50 | > 50 | > 50 | > 50 | > 50 | > 50 | > 50 | > 50 | > 50 | > 50 | > 50 | > 50 | > 50 | > 2 | > 50 | > 50 | IC50 (Aspergillus fumigatus): > 50 mg/L; IC50 (Cryptococcus neoformans): > 50 mg/L; IC50 (Candida albicans): > 50 mg/L; IC50 [1]: > 50 mg/L; IC50 (Sporothrix schenckii): > 50 mg/L |
| OC(Cn1cncn1)(Cn1cncn1)c1ccc(F)cc1F [FLUCONAZOLE] | > 32 |  |  | 2 (≈ 6.53 µM) | 1 (≈ 3.27 µM) | > 32 |  |  | 2 (≈ 6.53 µM) |  |  |  |  |  | 2 (≈ 6.53 µM) |  |  |  |  |  |  |
